Compounds with a hit are over-represented: about 4.2% of the library has one in this group of screens.
HDAC3 inh: human HDAC3 inhibition | O15379 | recombinant HDAC3, fluorogenic peptide/trypsin coupled, fluorescence | inhibition, % at 8.3 µM | actives 0.15% (n = 320,000) | AID 2718; in the data active = inhibition above about 26%, passing the limit was not always enough
FXN GAA850 act: activators of GAA850 frataxin (FXN) promoter. actives 0.56% (n = 360,000). HEK293 lucGAA850 FXN promoter luciferase reporter, 24 h; percent of 10 µM SAHA response. activation, % at 6 µM;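 active = activation above the average of all compounds screened plus 3 SD, cutoff fixed separately per campaign, cut at about 7.5% in these data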;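 also: 0% = DMSO wells and 100% = 10 µM SAHA wells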
SENP1 inh: blocks the human SENP1 SUMO protease catalytic domain | Q9P0U3 | recombinant SENP1 catalytic domain, CyPet-SUMO1-YPet FRET cleavage | inhibition, % at 10 µM | actives 0.21% (n = 360,000);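 active = inhibition at least 30% at 10 µM, raw YFP signal under a set limit, fluorescence ratio 0.5 to 1.5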;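 also: 0% = enzyme with DMSO and 100% = no enzyme wells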
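material = recombinant human SENP1 catalytic domain, His6-tagged | quantity = 20 pM enzyme | reagent = 25 nM SUMO1 FRET substrate | compound dosing = 10 µM single point, 0.5% DMSO | timing = 50 min enzyme reaction, room temperature, light-protected | detection = FRET, CFP and YFP emission | control set = no-enzyme low, enzyme-DMSO high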
PfM18AAP inh: PfM18AAP enzyme inhibition | recombinant PfM18AAP, H-Glu-NHMec fluorogenic cleavage | actives 1.2% (n = 290,000) | inhibition, % at 7.35 µM;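 active = inhibition above the campaign mean inhibition over all tested compounds plus 3 SD, cut at about 28% in these data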;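 also: 0% = plate median of test compound wells and 100% = 2 mM ZnCl2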
AHR activator: activates the human aryl hydrocarbon receptor | P35869 | AHR-responsive luciferase reporter cells, luminescence | activation, % at 5 µM | actives 2.5% (n = 320,000); in the data active = activation above about 47%;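 also: 0% = vehicle wells and 100% = reference agonist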
Target sequence (P35869 whole entry, looked up): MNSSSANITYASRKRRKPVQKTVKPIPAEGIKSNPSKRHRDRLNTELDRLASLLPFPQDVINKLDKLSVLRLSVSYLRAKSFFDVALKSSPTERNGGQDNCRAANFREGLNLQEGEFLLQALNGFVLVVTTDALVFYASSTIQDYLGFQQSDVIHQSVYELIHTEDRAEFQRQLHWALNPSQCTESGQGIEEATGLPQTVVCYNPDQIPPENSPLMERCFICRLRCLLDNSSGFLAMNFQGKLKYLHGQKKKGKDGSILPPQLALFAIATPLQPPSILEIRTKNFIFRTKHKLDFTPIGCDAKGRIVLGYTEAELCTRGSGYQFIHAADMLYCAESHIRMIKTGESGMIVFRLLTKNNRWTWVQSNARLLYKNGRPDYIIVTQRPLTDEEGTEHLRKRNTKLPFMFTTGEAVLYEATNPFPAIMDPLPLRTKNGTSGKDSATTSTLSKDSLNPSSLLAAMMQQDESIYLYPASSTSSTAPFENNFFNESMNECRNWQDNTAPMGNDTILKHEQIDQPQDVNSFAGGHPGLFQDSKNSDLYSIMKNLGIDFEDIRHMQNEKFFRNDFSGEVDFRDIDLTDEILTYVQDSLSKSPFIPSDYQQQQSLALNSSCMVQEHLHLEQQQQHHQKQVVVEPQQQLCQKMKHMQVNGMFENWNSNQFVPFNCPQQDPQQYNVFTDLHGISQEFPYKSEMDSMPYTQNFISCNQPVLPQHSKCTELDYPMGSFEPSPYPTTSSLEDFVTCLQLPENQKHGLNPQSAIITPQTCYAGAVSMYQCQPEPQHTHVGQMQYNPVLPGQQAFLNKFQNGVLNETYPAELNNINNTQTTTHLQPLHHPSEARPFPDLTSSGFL
CTSL1 counter: cathepsin L1 inhibition, PFM18AAP counter-screen; recombinant F. hepatica cathepsin L1, Z-Leu-Arg-MCA fluorescence; inhibition, % at 5.96 µM; actives 0.49% (n = 300,000); AID 1906;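 active = inhibition above the mean of all tested compounds plus 3 SD, set per screening campaign, cut at about 17% in these data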;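 also: 0% = plate median of test compound wells and 100% = 1 µM Z-Phe-Ala-diazomethylketone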
AHR act confirm: human AHR activation, confirmation; shares compounds with AHR activator; human cells, AHR-responsive luciferase reporter, luminescence; activation, % at 9 µM; actives 87% (n = 2,300); in the data active = activation above about 49%;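 also: HepG2 hepatoma cells carrying a DRE-driven firefly luciferase reporter; 0% = vehicle wells and 100% = reference agonist wells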
PXR counter: counter-screen for AHR activators: human PXR activators | shares compounds with AHR activator | cell-based PXR reporter, luciferase luminescence | activation, % at 11.6 µM | actives 88% (n = 2,300) | AID 434939; in the data active = activation above about 11%;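 also: human hepatoma DPX-2 cells expressing full-length human PXR; 0% = DMSO and 100% = reference agonist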
The depositor's hits bear a star.

`CCOC(=O)[C@]12CCCC=C1N(Cc1ccccc1)C(=O)[C@H](CC(=O)NCc1cccc(C(F)(F)F)c1)C2` gave SENP1 inh 3.
`CCn1c(SCC(=O)N2CCCCCC2)nc2c([nH]c3ccccc32)c1=O` gave HDAC3 inh 1, FXN GAA850 act 1, SENP1 inh 1, PfM18AAP inh 0, AHR activator 128*, CTSL1 counter 2, AHR act confirm 102* and PXR counter 182*.
COC(C(=O)Nc1ccnn1C1CCN(Cc2cnn(C(C)C)c2)CC1)c1ccccc1 (centres undefined) was read as HDAC3 inh 6, FXN GAA850 act 0, SENP1 inh 2, PfM18AAP inh -3, AHR activator -1 and CTSL1 counter 0.
CCC(C)C(=O)Nc1nc(C)c(-c2csc(Nc3ccccc3OC)n2)s1 (centres undefined) was read as HDAC3 inh 16, FXN GAA850 act -1, SENP1 inh -15, PfM18AAP inh 2, AHR activator 110*, CTSL1 counter -1, AHR act confirm 85* and PXR counter 51*.
Screening COc1ccccc1C(=O)Nc1cccc(SC)c1 returned HDAC3 inh 5, FXN GAA850 act 2, SENP1 inh 3, PfM18AAP inh -4, AHR activator 83*, CTSL1 counter 3, AHR act confirm 85* and PXR counter 23*.
CC1CCC2(CC1)NC(=O)N(NC(=O)c1cccs1)C2=O (centres undefined) was read as HDAC3 inh 3, FXN GAA850 act 1, SENP1 inh 2 and AHR activator 0.
COc1ccc(-c2nc3cnccn3c2Nc2ccc3c(c2)OCO3)cc1 was read as HDAC3 inh 0, FXN GAA850 act 1, SENP1 inh -19, PfM18AAP inh 5, AHR activator 105*, CTSL1 counter 0, AHR act confirm 85* and PXR counter 144*.
Screening CCCCN(C)c1c(C)nc2ccc(C(=O)NCCCn3ccnc3)cn12 returned FXN GAA850 act 0 and SENP1 inh -3.
Screening COc1ccc(C(=O)N2CCC(C)(C(=O)NS(=O)(=O)C3CC3)C2)cc1 (centres undefined) returned FXN GAA850 act 0 and SENP1 inh 2.
`Cc1cc(NC(=O)CCC(=O)N(c2ccc(F)cc2)C(C(=O)NC2CCCC2)c2ccncc2)no1` (centres undefined) gave HDAC3 inh -4, FXN GAA850 act 1, SENP1 inh 4, PfM18AAP inh -2, AHR activator 91*, CTSL1 counter -1, AHR act confirm 81* and PXR counter 21*.
Screening COc1ccc(Cl)cc1NC(=O)c1cnc2n(c1=O)CCS2 returned HDAC3 inh -4, FXN GAA850 act 0, SENP1 inh 1, AHR activator 13 and CTSL1 counter 1.
CN1/C(=C/C(=O)C2CCC2)Sc2ccccc21 was read as HDAC3 inh 1, FXN GAA850 act 3, SENP1 inh 0, PfM18AAP inh 5, AHR activator 138*, CTSL1 counter -5, AHR act confirm 138* and PXR counter 23*.
COc1ccc(CCNC(=O)COC(=O)CSc2ccc([N+](=O)[O-])cc2)cc1OC was read as HDAC3 inh 12, FXN GAA850 act 2, SENP1 inh 5 and AHR activator 1.
Oc1c(Br)cc(C2N=C(c3ccccc3)NO2)cc1Br (centres undefined) was read as HDAC3 inh 5, FXN GAA850 act 3, SENP1 inh 3, PfM18AAP inh 13, AHR activator 94*, CTSL1 counter -1, AHR act confirm 92* and PXR counter 18*.
Screening CN(C)c1ccc(/C=N/NC(=O)c2ccc(-n3cnnn3)cc2)cc1 returned HDAC3 inh -10, FXN GAA850 act -1, SENP1 inh -35 and AHR activator 3.
For O=S(=O)(Nc1ccc(Cl)cc1NS(=O)(=O)c1ccccc1)c1ccccc1 the results were FXN GAA850 act 0 and SENP1 inh 1.
